Article PMC10570129 (iScience, 2023)
Read-outs that look alike come from different tables or passages of the source.

Experiments:
[1] = target: mutated PahP (Tyr42‒Gly42, Leu135‒Ala135, Tyr-215‒Ala215, Leu-254‒Ala254); test: SPR, PAHs on site-mutated PahP; format: binding, Cycloclasticus sp. P1; details: range over mutated PahP and five PAHs
In short: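 Biacore T200 SPR. PahP protein was diluted in 10 mM sodium acetate (pH 5.5) and amine-coupled to a CM5 chip. PAHs were diluted to 50 μM in PBS running buffer with 5% DMSO. They were injected over the PahP surface for 120 s at 30 μL/min. Running buffer without PAH was the negative control.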

PahS = test: SPR, PAHs injected over PahS sensor chip; format: binding, Cycloclasticus sp. P1; details: read-out: KD of PahS for PAH, 20°C
In short: (§1)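 Biacore T200 SPR. The PahS protein, at 30 μg/mL in 10 mM sodium acetate (pH 5.5), was covalently immobilised on an L1 chip by primary amine coupling. Each PAH was diluted to 50 μM in PBS running buffer containing 5% DMSO. It was injected for 120 s at 30 μL/min. PAH-free running buffer served as the negative control.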

PahP = test: SPR, PAHs injected over PahP sensor chip; format: binding, Cycloclasticus sp. P1; details: read-out: KD of PahP for PAH
[2] = target: mutated PahS (Leu370‒Ala370, Leu444‒Ala444, Ala452‒Gly452); test: SPR, PAHs on site-mutated PahS; format: binding, Cycloclasticus sp. P1; details: range over three mutated proteins and five PAHs
In short: as §1

[3] = target: PahP-YFP (Cycloclasticus sp. P1); test: FRET or BRET
PahP binding to PahS = test: SPR, PahP bound to PAH in advance, injected over PahS sensor chip; set-up: species or system Cycloclasticus sp. P1; details: PahP binds PAH first
[4] = target: PahP (Cycloclasticus sp. P1); test: SPR
[5] = target: PahR (Cycloclasticus sp. P1); test: SPR
[6] = target: PahK (Cycloclasticus sp. P1); test: SPR
[7] = target: PahP (Cycloclasticus sp. P1); test: SPR; remark: listed apart in the source
[8] = target: PahP (Cycloclasticus sp. P1); test: SPR; remark: listed apart in the source
[9] = target: PahP and PahR of the PahK-PahP and PahK-PahR reporter cells; test: FRET or BRET

KD of site-mutated PahP with PAHs [1]	Kd (PahS)	Kd (PahP)	KD of the mutated PahS proteins with PAHs [2]	Compound	further results
10^−3 to 10^−4 M	21.7 nM	41 nM	10^−3 to 10^−4 M	c1ccc2cc3ccccc3cc2c1 [anthracene]	–
–	–	–	–	CFP-PahS (natural protein)	FRET efficiency [3]: 19.7%
10^−3 to 10^−4 M	14.6 nM	5.3 nM	10^−3 to 10^−4 M	c1ccc2ccccc2c1 [naphthalene]	–
10^−3 to 10^−4 M	21.4 nM	19.6 nM	10^−3 to 10^−4 M	c1ccc2c(c1)ccc1ccccc12 [phenanthrene]	binding affinity of PahP with PahS compared to that without PAH (PahP binding to PahS): lowered
–	–	–	–	PahS (natural protein)	Kd [4]: 2.12 nM; Kd [5]: 119 µM; Kd [6]: 174 µM; Kd [7]: 92 nM; Kd [8]: 2.97 nM
10^−3 to 10^−4 M	179 nM	17.4 nM	10^−3 to 10^−4 M	c1ccc2c(c1)Cc1ccccc1-2 [fluorene]	–
–	–	–	–	CFP-PahK (natural protein)	FRET efficiency [9]: 16.7 to 21.4%
–	–	–	–	PahK (natural protein)	Kd [5]: 0.0189 µM; Kd [7]: 9.8 nM

Compound	KD of site-mutated PahP with PAHs [1]	Kd (PahS)	Kd (PahP)	KD of the mutated PahS proteins with PAHs [2]	further results
c1cc2ccc3cccc4ccc(c1)c2c34 [pyrene]	10^−3 to 10^−4 M	21.1 nM	14.4 nM	10^−3 to 10^−4 M	binding affinity of PahP with PahS compared to that without PAH (PahP binding to PahS): lowered
